# Measurements taken from ChEMBL document CHEMBL1208732, “Addressing PXR liabilities of phthalazine-based hedgehog/smoothened antagonists using novel pyridopyridazines” (Bioorg Med Chem Lett, 2010).
# Columns and labels:
# [1] = target: T1, Nuclear receptor subfamily 1 group I member 2 (Homo sapiens, UniProt O75469); assay: Activation of human PXR expressed in HepG2 cells assessed as luciferase activity at 2 uM by chemiluminescence assay relative to rifampin; type: cell-based; conditions: hepg2, 2 µM
# T1 sequence (O75469 whole entry): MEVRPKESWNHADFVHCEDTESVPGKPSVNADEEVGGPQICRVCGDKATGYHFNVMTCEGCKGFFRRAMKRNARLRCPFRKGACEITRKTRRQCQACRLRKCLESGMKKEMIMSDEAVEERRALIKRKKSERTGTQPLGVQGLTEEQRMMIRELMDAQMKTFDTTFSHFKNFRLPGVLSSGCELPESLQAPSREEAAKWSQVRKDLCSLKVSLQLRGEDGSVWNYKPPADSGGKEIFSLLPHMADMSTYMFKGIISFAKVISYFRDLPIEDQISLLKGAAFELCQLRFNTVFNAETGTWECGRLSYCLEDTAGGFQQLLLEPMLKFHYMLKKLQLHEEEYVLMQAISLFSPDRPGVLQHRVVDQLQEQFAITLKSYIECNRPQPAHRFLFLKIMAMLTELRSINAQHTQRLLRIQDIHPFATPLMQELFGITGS
# In short: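 HepG2 cells transfected with a luciferase reporter construct driven by human PXR cDNA. Luciferase activity read by chemiluminescence and expressed as percent of the rifampin control.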
# [2] = Metabolic stability in human liver microsomes assessed as compound turn over after 30 mins; type: ADME, Microsome; conditions: read-out: Activity
# In short: (§1)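 Percent turnover of compound within 30 min in human or rat liver microsome homogenates.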
# [3] = Metabolic stability in rat liver microsomes assessed as compound turn over after 30 mins; type: ADME, Microsome; conditions: read-out: Activity; in short: as §1
# Protein smoothened [4] = target: Protein smoothened (Homo sapiens, UniProt Q99835); assay: Antagonist activity at human Smo receptor in HEPM cells assessed as inhibition of Gli expression after 24 hrs by quantigene assay; type: functional, cell-based
# In short: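 HEPM cells incubated with compound in MEM with 0.5% charcoal-dextran treated FBS and […] myristoylated mouse Shh protein. GLI expression measured 24 h after adding compound and Shh, using a Quantigene assay.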
# [5] = AUC in rat at 2 mg/kg, po; type: ADME, organism-based; parameters: dose 2 mg/kg, route oral; conditions: plasma
# In short: (§2)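 Pharmacokinetics measured in rat or mouse, with intravenous dosing at 0.5 mg/kg and oral dosing at 2 mg/kg. Reported parameters are iv clearance, Vdss, oral AUC and %F.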
# [6] = Clearance in rat at 0.5 mg/kg, iv; type: ADME, organism-based; parameters: dose 0.5 mg/kg, route intravenous; conditions: in vivo; in short: as §2
# [7] = Oral bioavailability in rat at 2 mg/kg; type: ADME, organism-based; conditions: in vivo; in short: as §2
# [8] = Volume of distribution at steady state in rat at 0.5 mg/kg, iv and 2 mg/kg, po; type: ADME, organism-based; conditions: in vivo, read-out: Vdss; in short: as §2
# [9] = Fraction unbound in mouse plasma by ultra centrifugation method; type: ADME, cell-free
# Mus musculus [10] = assay: Clearance in mouse at 0.5 mg/kg, iv; type: ADME, organism-based; parameters: dose 0.5 mg/kg, route intravenous; conditions: in vivo; in short: as §2
# Mus musculus [11] = assay: Oral bioavailability in mouse at 2 mg/kg; type: ADME, organism-based; conditions: in vivo; in short: as §2
# Mus musculus [12] = assay: Reduction of Gli1 expression in po dosed NOD-SCID mouse skin after 6 hrs by RT-PCR analysis; type: functional, organism-based
# In short: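 Female NOD-Scid mice aged 5–8 weeks had one hind flank shaved, then regrown hair removed with wax strips 4 days later. After 5 days mice were dosed orally with compound or vehicle, and skin was harvested 6 h post-dose into RNALater. Tissue homogenized and RNA purified. Four mice per group, two samples per animal, analysed by Dunnett's method.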
# Mus musculus [13] = assay: AUC in mouse at 2 mg/kg, po; type: ADME, organism-based, Plasma; parameters: dose 2 mg/kg, route oral; conditions: in vivo; in short: as §2
# Protein smoothened [14] = target: Protein smoothened (Mus musculus, UniProt P56726); assay: Antagonist activity at mouse cloned Smo receptor expressed in NIH-3T3 cells co expressing Gli1 binding site after 15 hrs by luciferase reporter gene assay; type: cell-based, NIH3T3
# In short: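 Stable NIH-3T3 clone carrying a luciferase reporter (pGL4.16) with five consensus Gli1 binding sites. Cells incubated 15 h with compound in Optimem with 0.5% charcoal-dextran treated FBS and […] myristoylated mouse Shh. Luciferase read with Bright-Glo on a luminometer. Threefold dilution series, run in quadruplicate.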
# [15] = Volume of distribution at steady state in mouse at 0.5 mg/kg, iv and 2 mg/kg, po; type: ADME, organism-based; conditions: in vivo, read-out: Vdss; in short: as §2
# Chain of Protein smoothened (Homo sapiens, UniProt Q99835) (Q99835 whole entry): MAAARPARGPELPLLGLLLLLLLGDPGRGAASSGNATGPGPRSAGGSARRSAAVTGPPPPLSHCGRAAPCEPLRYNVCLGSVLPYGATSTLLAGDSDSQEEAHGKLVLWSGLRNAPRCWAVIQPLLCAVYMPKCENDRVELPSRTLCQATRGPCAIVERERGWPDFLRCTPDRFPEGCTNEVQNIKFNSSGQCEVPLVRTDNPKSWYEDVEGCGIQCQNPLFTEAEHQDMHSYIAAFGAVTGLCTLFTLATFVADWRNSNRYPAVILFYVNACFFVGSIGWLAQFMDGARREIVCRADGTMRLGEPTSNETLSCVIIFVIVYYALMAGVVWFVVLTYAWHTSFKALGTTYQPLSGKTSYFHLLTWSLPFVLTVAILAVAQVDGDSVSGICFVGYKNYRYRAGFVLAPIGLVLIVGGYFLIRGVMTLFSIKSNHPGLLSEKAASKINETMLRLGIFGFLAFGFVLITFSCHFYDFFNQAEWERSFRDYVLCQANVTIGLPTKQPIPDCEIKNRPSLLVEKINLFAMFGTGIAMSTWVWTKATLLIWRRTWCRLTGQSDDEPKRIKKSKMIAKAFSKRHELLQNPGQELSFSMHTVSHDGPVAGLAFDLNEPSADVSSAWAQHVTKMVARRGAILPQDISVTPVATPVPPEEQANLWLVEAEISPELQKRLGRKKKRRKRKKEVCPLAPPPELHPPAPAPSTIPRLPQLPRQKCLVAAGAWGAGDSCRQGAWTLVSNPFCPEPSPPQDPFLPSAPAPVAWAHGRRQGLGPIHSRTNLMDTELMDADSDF
# Chain of Protein smoothened (Mus musculus, UniProt P56726) (P56726 whole entry): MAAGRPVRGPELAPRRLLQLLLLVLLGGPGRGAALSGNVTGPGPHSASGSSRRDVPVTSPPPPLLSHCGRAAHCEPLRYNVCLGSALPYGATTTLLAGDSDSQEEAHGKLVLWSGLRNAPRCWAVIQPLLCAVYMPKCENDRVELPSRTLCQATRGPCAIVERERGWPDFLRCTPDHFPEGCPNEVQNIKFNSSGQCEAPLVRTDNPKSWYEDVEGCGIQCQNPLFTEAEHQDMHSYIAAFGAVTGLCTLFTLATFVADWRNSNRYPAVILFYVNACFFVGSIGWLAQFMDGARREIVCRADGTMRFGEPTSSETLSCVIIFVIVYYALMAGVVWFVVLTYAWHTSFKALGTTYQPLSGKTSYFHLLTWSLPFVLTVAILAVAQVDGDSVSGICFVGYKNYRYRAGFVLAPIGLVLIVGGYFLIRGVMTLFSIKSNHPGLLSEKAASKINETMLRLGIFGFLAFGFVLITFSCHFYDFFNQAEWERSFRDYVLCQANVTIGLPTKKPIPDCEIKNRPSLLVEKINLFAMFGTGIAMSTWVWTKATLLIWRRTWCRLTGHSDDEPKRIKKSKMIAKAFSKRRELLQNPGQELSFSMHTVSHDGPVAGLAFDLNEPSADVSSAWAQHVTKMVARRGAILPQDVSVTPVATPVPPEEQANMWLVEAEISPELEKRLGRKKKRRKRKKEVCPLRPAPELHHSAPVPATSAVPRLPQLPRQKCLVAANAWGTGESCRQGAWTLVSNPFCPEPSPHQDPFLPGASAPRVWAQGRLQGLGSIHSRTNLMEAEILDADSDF
Compound,Activity [1],metabolised at 0.5 h [2],metabolised at 0.5 h [3],IC50 (Protein smoothened [4]),also measured
C[C@@H]1CN(C(=O)c2ccccc2)CCN1c1nnc(-c2ccc(N(C)C)cc2)c2ccccc12,17%,–,–,–,–
C[C@@H]1CN(C(=O)c2ccccc2)CCN1c1nnc(-c2cccnc2)c2ccccc12,23%,19%,16%,79 nM,–
C[C@@H]1CN(C(=O)c2ccccc2)CCN1c1nnc(-c2ccc(C(=O)O)cc2)c2ccccc12,2.7%,< 10%,< 10%,> 1000 nM,–
CC(=O)Oc1ccc(-c2nnc(N3CCN(C(=O)c4ccccc4)C[C@H]3C)c3ccccc23)cc1,6.1%,> 95%,> 95%,3.3 nM,–
C[C@@H]1CN(C(=O)c2ccccc2)CCN1c1nnc(-c2ccc(CC(N)=O)cc2)c2ccccc12,2.7%,10%,10%,4.8 nM,AUC [5]: 460 ng·h/mL; clearance [6]: 18.3 mL/min/kg; bioavailability [7]: 22%; Vd [8]: 1.4 L/kg
C[C@@H]1CN(C(=O)c2ccccc2)CCN1c1nnc(-c2ncco2)c2ccccc12,7.8%,< 10%,22%,> 1000 nM,–
C[C@@H]1CN(C(=O)c2ccccc2)CCN1c1nnc(-c2ccccc2)c2cnccc12,7.5%,30%,–,12 nM,–
C[C@@H]1CN(C(=O)c2ccccc2)CCN1c1nnc(-c2ccccc2)c2cccnc12,5.7%,56%,–,16 nM,–
C[C@@H]1CN(C(=O)c2ccccc2)CCN1c1nnc(-n2cccc2)c2ccccc12,12%,54%,63%,8.7 nM,–
C[C@@H]1CN(C(=O)c2ccccc2)CCN1c1nnc(-c2ccccc2)c2ncccc12,4.1%,13%,–,66 nM,–
C[C@@H]1CN(C(=O)c2ccccc2)CCN1c1nnc(-c2ccncc2)c2ccccc12,25%,11%,36%,25 nM,–
O=C(c1ccccc1)N1CCN(c2nnc(-c3ccccc3)c3ccccc23)CC1,12%,–,39%,–,–
C[C@@H]1CN(C(=O)c2ccccc2)CCN1c1nnc(-n2ccc3ccccc32)c2ccccc12,74%,55%,72%,8 nM,–
C[C@H]1CN(C(=O)c2ccccc2)CCN1c1nnc(-c2ccc(F)cc2)c2ccccc12,61%,< 10%,21%,12 nM,–
C[C@@H]1CN(C(=O)c2ccccc2)CCN1c1nnc(-n2ccnc2)c2ccccc12,3.7%,< 10%,16%,> 1000 nM,–
C[C@@H]1CN(C(=O)c2ccccc2)CCN1c1nnc(-c2cncnc2)c2ccccc12,7.1%,< 10%,< 10%,> 1000 nM,–
C[C@@H]1CN(C(=O)c2ccccc2)CCN1c1nnc(-c2ccc(C(F)(F)F)cc2)c2ccccc12,81%,–,–,–,AUC [5]: 1200 ng·h/mL; fraction unbound [9]: 0.06
C[C@@H]1CN(C(=O)c2ccccc2)CCN1c1nnc(-c2ccc(N3CCOCC3)cc2)c2ccccc12,6.6%,19%,28%,21 nM,–
C[C@@H]1CN(C(=O)c2ccccc2)CCN1c1nnc(-c2ccc(C(F)(F)F)cc2)c2ccncc12,9%,10%,< 10%,1 nM,AUC [5]: 3300 ng·h/mL; fraction unbound [9]: 0.035; CL (Mus musculus [10]): 10.7 mL/min/kg; clearance [6]: 7.67 mL/min/kg; bioavailability [7]: 73%; F (Mus musculus [11]): 46%; EC50 (Mus musculus [12]): 460 nM; AUC (Mus musculus [13]): 3500 ng·h/mL; Vd [8]: 3.5 L/kg; IC50 (Protein smoothened [14]): 0.7 nM; Vd [15]: 2 L/kg
C[C@@H]1CN(C(=O)c2ccccc2)CCN1c1nnc(-c2ccc(CO)cc2)c2ccccc12,3%,–,15%,–,clearance [6]: 95 mL/min/kg; Vd [8]: 1.8 L/kg
C[C@@H]1CN(C(=O)c2ccccc2)CCN1c1nnc(-c2ccc(C(N)=O)cc2)c2ccccc12,5.9%,< 10%,< 10%,19 nM,–
C[C@H]1CN(C(=O)c2ccccc2)CCN1c1nnc(-c2ccccc2)c2ccccc12,32%,< 10%,< 10%,–,–
C[C@@H]1CN(C(=O)c2ccccc2)CCN1c1nnc(-c2ccccn2)c2ccccc12,16%,12%,17%,57 nM,–
C[C@@H]1CN(C(=O)c2ccccc2)CCN1c1nnc(-c2ccccc2)c2ccccc12,30%,–,12%,–,AUC [5]: 1800 ng·h/mL; clearance [6]: 4.67 mL/min/kg; bioavailability [7]: 15%; Vd [8]: 1.7 L/kg
C[C@@H]1CN(C(=O)c2ccccc2)CCN1c1nnc(-c2ccccc2)c2ccncc12,4.9%,13%,–,5.8 nM,AUC [5]: 1600 ng·h/mL; clearance [6]: 7.5 mL/min/kg; bioavailability [7]: 35%; Vd [8]: 1.4 L/kg; IC50 (Protein smoothened [14]): 3 nM
O=C(c1ccccc1)N1CCN(c2nnc(-c3ccc(Cl)c(Cl)c3)c3ccccc23)CC1,48%,–,13%,–,–
